Measured values: PubChem BioAssay AID504382 (The Scripps Research Institute Molecular Screening Center, 2011)
In all, about 2,500 compounds went through this assay and about 460 (18%) were called active.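 Rule for the calls: active = mean activation above a cutoff of low control average plus 3 SD from the earlier screen (cut at about 12% in these data); inactive = the rest.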 These entries were drawn from the full list.

Assay: compound fluorescence interference without thin filaments, confirmation, artefact control for cardiac RTF calcium sensitizer project, biochemical (AID 504382)
Settings: IANBD fluorescence interference counterscreen, buffer, EC20 Ca2+; at 7.2 µM; stronger effect = higher value
In short: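 Doses – one dose of 7.2 µM, 0.7% DMSO · Buffer or medium – MOPS/KCl/MgCl2/EGTA/NTA/DTT buffer, pH 7.2 · Probe or stimulus – Ca2+ fixed at EC20, 0.472 mM · Measured by – fluorescence intensity, excitation 480 nm, emission 540 nm · Read-out – fluorescence interference versus control range · Timing – 15 min compound exposure at 25 °C · Replication – triplicate wells per compound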
In the case of `NC(=O)c1c(NC(=O)c2ccc(S(=O)(=O)N(CCCl)CCCl)cc2)sc2c1CCCCC2`, the fluorescence artifact activation is reported as 0.08% (inactive).
For `C[C@]12CCC3C(CC[C@H]4C[C@@H](O)[C@H](O)C[C@]34C)C1CC[C@@H]2O` (some centres undefined), the fluorescence artifact activation was 4.4% (inactive).
With `CC1=NCCc2c1[nH]c1cc(O)ccc21` the fluorescence artifact activation was 0.1% (inactive).
For `O=c1[nH]c(=S)n(-c2ccccc2Cl)c(O)c1C=NCCN1CCNCC1`, the fluorescence artifact activation was 660% (active).
For `Cc1cc(C=C(C#N)C#N)ccc1N1CCCC1`, the fluorescence artifact activation was 0.79% (inactive).
In the case of `CN1C(=O)C(=Cc2ccc(N3CCCCCC3)o2)C(=O)N(C)C1=S`, the fluorescence artifact activation is reported as 35.9% (active).
In the case of `O=c1[nH]c(=O)n(Cc2ccc(F)cc2)c(O)c1/C=N/Nc1ccccc1`, the fluorescence artifact activation is reported as 6.04% (inactive).
In the case of `Cc1cccc(N2C(=O)NC(=O)/C(=C\c3ccc4c(c3)CCCN4Cc3ccccc3)C2=O)c1`, the fluorescence artifact activation is reported as 0.72% (inactive).
For `CC(C)C[C@H]1C(=O)N2CCC[C@H]2[C@]2(O)O[C@](NC(=O)[C@@H]3C=C4c5cccc6[nH]cc(c56)C[C@H]4N(C)C3)(C(C)C)C(=O)N12`, the fluorescence artifact activation was 0.12% (inactive).
For `CCC(CO)NC(=O)C1C=C2c3cccc4[nH]cc(c34)CC2N(C)C1` (centres undefined), the fluorescence artifact activation was 1.39% (inactive).
With `Nc1ccc2ccc3cccc[n+]3c2c1` the fluorescence artifact activation was 0.21% (inactive).
With `O=C1NC(=O)N(c2ccc3c(c2)OCO3)C(=O)/C1=C/c1ccc(N2CCCC2)o1` the fluorescence artifact activation was 0.12% (inactive).
In the case of `CNS(=O)(=O)c1ccc(N=Cc2c(O)n(-c3ccccc3)c(=O)[nH]c2=O)cc1`, the fluorescence artifact activation is reported as 8.1% (inactive).
With `CCc1ccccc1N1C(=O)/C(=C/c2ccc(N3CCN(C)CC3)o2)C(=O)NC1=S` the fluorescence artifact activation was 119% (active).
For `COc1ccc(N=Nc2c(O)[nH]c(=S)[nH]c2=O)cc1`, the fluorescence artifact activation was 0.58% (inactive).
With `CCCCC(=O)N/N=C/c1c(O)n(CC)c(=S)n(CC)c1=O` the fluorescence artifact activation was 0.21% (inactive).
With `CCN(CC)c1ccc(C=C2C(=O)N(C)C(=S)N(C)C2=O)o1` the fluorescence artifact activation was -0.01% (inactive).
In the case of `Cc1ccc(-n2c(O)c(/C=C/C=Nc3ccccc3)c(=O)[nH]c2=O)cc1`, the fluorescence artifact activation is reported as 7.82% (inactive).
For `N#CC(C#N)=Cc1ccc(C=C(C#N)C#N)cc1`, the fluorescence artifact activation was 0.08% (inactive).
With `CN1C(=O)C(=Cc2ccc(N3CCOCC3)o2)C(=O)N(C)C1=O` the fluorescence artifact activation was 16.2% (active).
For `CC1(C)OC(c2ccccc2)=C/C(=C/C=C2C(=O)NC(=O)NC2=O)O1`, the fluorescence artifact activation was 0.3% (inactive).
For `Cc1ccc(/C=C2/Sc3ccc(C(=O)N4CCC5(CC4)OCCO5)cc3NC2=O)cc1`, the fluorescence artifact activation was 38.7% (active).
For `O=c1[nH]c(=O)n(C2CCCCC2)c(O)c1/C=C/C=Nc1ccccc1`, the fluorescence artifact activation was 0.28% (inactive).
With `Cc1ccc(N2C(=O)NC(=O)/C(=C\c3ccoc3)C2=O)cc1` the fluorescence artifact activation was 0.07% (inactive).
